A selection: hits, their analogues and other compounds. The true share with any hit is near 2.2%.
rCAG RNA binder: binders of r(CAG) RNA repeats, primary screen, biochemical, fluorescence; inhibition, % at 3 µM; hit rate 1.3% among 370,000; r(CAG) RNA repeat, TO-PRO-1 dye displacement fluorescence;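 active = inhibition above the plate cutoff, the mean of all test compounds on that plate plus 3 SD, cut at about 35% in these data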;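 also: higher means more dye released from RNA so lower well fluorescence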
ASAP1 inh: inhibitors of human ASAP1 ArfGAP activity, primary screen, biochemical, fluorescence polarization; Arf-GAP with SH3 domain, ANK repeat and PH domain-containing protein 1 (Homo sapiens), …; ASAP1-stimulated ARF1 GTP hydrolysis, GDP FP detection; inhibition, % at 16.5 µM; hit rate 0.19% among 360,000; AID 624377, 2012; in the data active = inhibition above about 25%
Target sequence (Q9ULH1 325-724 limits assumed): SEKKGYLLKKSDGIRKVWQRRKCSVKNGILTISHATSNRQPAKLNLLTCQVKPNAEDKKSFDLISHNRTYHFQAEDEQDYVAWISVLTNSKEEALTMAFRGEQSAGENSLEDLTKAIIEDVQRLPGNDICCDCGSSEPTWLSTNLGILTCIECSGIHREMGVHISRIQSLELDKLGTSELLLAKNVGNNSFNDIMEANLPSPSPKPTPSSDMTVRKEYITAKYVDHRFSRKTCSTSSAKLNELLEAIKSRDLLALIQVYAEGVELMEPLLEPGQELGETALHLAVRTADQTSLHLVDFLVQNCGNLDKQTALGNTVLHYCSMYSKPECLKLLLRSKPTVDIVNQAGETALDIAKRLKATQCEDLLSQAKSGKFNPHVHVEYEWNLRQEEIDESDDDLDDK
NadD inh: inhibitors of S. aureus NadD, primary screen, biochemical, colorimetric, uHTS | inhibition, % at 20 µM | hit rate 0.78% among 360,000 | Nicotinate-nucleotide adenylyltransferase NadD (Staphylococcus aureus N315) | purified NadD enzyme, colorimetric absorbance read-out | AID 602399, 2012; in the data active = inhibition above about 26%
ARFGAP1 inh: inhibitors of rat ARFGAP1 GAP activity, primary screen, biochemical, fluorescence polarization, GDP tracer. ADP-ribosylation factor GTPase-activating protein 1 (Rattus norvegicus), Q62848. Arfgap1-stimulated ARF1 GTP hydrolysis, GDP FP detection. inhibition, % at 16.5 µM. hit rate 0.26% among 360,000. AID 651572, 2012;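 active = inhibition above a per-plate limit, mean inhibition of low control wells plus 3 SD, cut at about 25% in these data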
Target sequence (Q62848 1-136 limits assumed): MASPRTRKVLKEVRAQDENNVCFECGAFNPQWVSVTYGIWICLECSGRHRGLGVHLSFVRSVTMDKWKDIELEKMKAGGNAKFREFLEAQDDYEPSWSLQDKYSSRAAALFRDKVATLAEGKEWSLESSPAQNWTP
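Replicates: Single well per compound | Assay system: Truncated rat Arfgap1 GAP domain | Control set: No-Arfgap1 wells (100%) versus DMSO full-reaction wells (0%) | Times: Enzyme reaction 120 min at 25 °C after 20 min preincubation | Reagent: Human ARF1(Δ1-17)-GTP substrate | Measured by: Tracer-displacement fluorescence polarization with EDTA stop, 620/688 nm | Measure: Percent inhibition of Arfgap1-stimulated GTP hydrolysis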
NadD conf: inhibitors of S. aureus NadD, confirmation, biochemical, colorimetric, single concentration; shares compounds with NadD inh; purified S. aureus NadD, colorimetric enzyme assay; inhibition, % at 20 µM; hit rate 13% among 2,000; AID 624309, 2012; in the data active = inhibition mostly above about 42%, no sharp cut-off; inactive = mostly below about 42%
Each line names hits and unclear results; the compound was inactive in the other large screens (follow-up assays come after a bar, where shown).

Cc1ccc(OCCC(=O)OCC(=O)NC(=O)NC2CCCCC2)cc1	none
CC1CCCCN1c1nnc(NC(=O)c2cc(-c3ccc(Br)cc3)on2)s1 (centres undefined)	NadD inh 31.2 | NadD conf inactive
CC1(C(=O)NS(=O)(=O)c2ccc(C#N)cc2)CCN1C(=O)CCc1ccc(Cl)cc1Cl (centres undefined)	none
Cc1nonc1NC(=O)CSc1nc2cc(Cl)ccc2c2c1CCCC2	NadD inh 30.4 (no result: rCAG RNA binder, ASAP1 inh, ARFGAP1 inh) | NadD conf inactive
O=C(Nc1cccc(S(=O)(=O)NCc2ccco2)c1)c1cc(-c2ccccc2)nc2ccccc12	NadD inh 35 | NadD conf inactive
Cc1ccccc1NC(=O)c1cccc(NC(=O)c2c(C(=O)O)cccc2[N+](=O)[O-])c1	none
O=C1CC(=C2c3ccccc3-c3ccccc32)C(=O)N1CCCCN1CCN(c2ccccc2)CC1	NadD inh 48 (no result: rCAG RNA binder, ASAP1 inh, ARFGAP1 inh) | NadD conf inactive
COc1ccc(N2CCN(CCCNC(=O)CCOC(C)(C)C)CC2)cc1	none (no result: ASAP1 inh, NadD inh, ARFGAP1 inh)
Cc1cccc(Nc2n[nH]c(=S)s2)c1C	NadD inh 32 | NadD conf inactive
O=C1CC(/C=C/c2ccc([N+](=O)[O-])cc2)=Nc2ccccc2N1	NadD inh 36 | NadD conf inactive
Cn1c2ccccc2c(=O)c2ccc(C#Cc3ccc(N)cc3)cc21	NadD inh 51 | NadD conf inactive
O=C(/C=C/Nc1ccc(S(=O)(=O)Nc2ncccn2)cc1)c1cccs1	none
Cc1ccccc1-n1nc2c(c1NC(=O)c1ccco1)CS(=O)(=O)C2	none
Oc1ccc(C[C@H]2CN([C@@H](Cc3ccc(O)cc3)CN3CCC[C@@H]3CN3C(=S)NC[C@@H]3Cc3ccccc3)C(=S)N2CC2CCCCCC2)cc1	NadD inh 47.0 | NadD conf inactive
Cc1ccc(CN2C(=O)C(Cc3ccccc3)Nc3ncnc(N4CCN(c5ccccc5)CC4)c32)cc1 (centres undefined)	NadD inh 27.8 | NadD conf inactive
CCOc1ccc2nc(NC(=O)c3cccc(-c4cc5ccccc5oc4=O)c3)sc2c1	NadD inh 39 | NadD conf inactive
CC(C)C[C@H]1CNC(=S)N1CC1CCCN1C[C@H](Cc1ccc(O)cc1)N1C[C@H](Cc2ccccc2)N(CC2CCCCCC2)C1=S (some centres undefined)	none
O=C(c1ccoc1)N1CCN(c2cc(-c3ccccc3)nc3cc(-c4ccccc4)nn23)CC1	none
Cc1ccc2c3c(c(SCC(=O)Nc4nonc4C)nc2c1)CCCC3	none
CC1CC(C)(C)CC2(C1)NC(=O)N(CC(=O)Nc1cc(C(F)(F)F)ccc1N1CCCCC1)C2=O (centres undefined)	NadD inh 42 | NadD conf inactive
CN(C)CCn1nnnc1SCC1=C(C(=O)O)N2C(=O)[C@@H](NC(=O)Cc3csc(N)n3)[C@H]2SC1	none
O=C(c1cc(Br)c(Br)s1)N1CCOCC1	none
Cc1ccc(OCc2nnc(SCC(=O)Nc3ccccc3-c3ccccc3)n2Cc2ccco2)cc1	none (no result: ASAP1 inh, NadD inh, ARFGAP1 inh)
COc1cc2cnc(-c3ccccc3)cc2cc1OC	none
COc1ccc(C2CC(c3ccccc3)=NN2c2ccc(/C=N/NC(=O)c3ccncc3)cc2)cc1 (centres undefined)	none
O=C(COc1ccccc1)Nc1nnc(S(=O)(=O)N2CCCC2)s1	none
O=S(=O)(c1ccc(NC(=S)N/N=C/c2c3ccccc3cc3ccccc23)cc1)N1CCOCC1	NadD inh 33.6 | NadD conf inactive
Cc1cc2c(nc1C)CCCN2S(=O)(=O)c1cccs1	none (no result: NadD inh)
O=C1NC[C@H](Cc2ccccc2)N(C[C@H]2CCCN2C[C@H](Cc2ccc(O)cc2)N2C[C@H](Cc3ccc(O)cc3)N(CC3CCCCCC3)C(=O)C2=O)C1=O	NadD inh 33 | NadD conf inactive
CCN(CC)C(=O)CC[C@H]1CC[C@]2(CCCN(C(=O)c3ccccc3)C2)O1	none (no result: ASAP1 inh, NadD inh, ARFGAP1 inh)
O=C(CSc1n[nH]c(-c2cccs2)n1)N1CCN(S(=O)(=O)c2ccc3ccccc3c2)CC1	NadD inh 47 | NadD conf inactive
O=C(c1ccc2c(c1)[nH]c(=S)n1c3ccccc3nc21)N1CCN(c2cccc(Cl)c2)CC1	NadD inh 39 | NadD conf inactive
Oc1ccc(C[C@H]2CNC(=S)N2CC2CCCN2C[C@H](Cc2ccccc2)N2C[C@H](Cc3ccc(O)cc3)N(CC3CCCCCC3)C2=S)cc1 (some centres undefined)	NadD inh 48.0 | NadD conf inactive
C=C(C)[C@@H]1CCC2(C(=O)O)CC[C@]3(C)[C@H](CC[C@@H]4[C@@]5(C)CCC(=O)C(C)(C)[C@@H]5CC[C@]43C)[C@@H]12 (some centres undefined)	NadD inh 48 | NadD conf inactive
Cc1cc(-c2cc(-c3ccc(Cl)cc3)nc(N)c2C#N)co1	NadD inh 84 | NadD conf inactive
Cc1ccc(-c2nc(NC(=O)CSc3cc(C)c4ccccc4n3)ns2)cc1	NadD inh 31 | NadD conf inactive
Cc1cc(Br)cc2c(C(=O)Nc3c(C)n(C)n(-c4ccccc4)c3=O)cc(-c3cccs3)nc12	NadD inh 30 | NadD conf inactive
COc1ccc(NC(=O)Nc2nnc(-c3ccccc3F)s2)cc1	none
CCOC(=O)C1=C(C)N(C[C@@H]2CC[C@@H](Cc3ccc(-c4ccccc4)cc3)O2)C(=O)NC1c1ccc(C(F)(F)F)cc1 (some centres undefined)	none
COc1ccc(N(CC(=O)N/N=C/c2ccc(-c3ccc([N+](=O)[O-])cc3)o2)S(=O)(=O)c2ccc(C)cc2)cc1Cl	NadD inh 39.8 | NadD conf inactive
Cc1ccc(-n2c(SCC(=O)c3ccc(-c4ccccc4)cc3)nnc2-c2ccc(C(C)(C)C)cc2)cc1	none (no result: ASAP1 inh, NadD inh, ARFGAP1 inh)
CNc1ccc(Br)cc(C(=O)/C=C/c2ccc3c(c2)OCO3)c1=O	NadD inh 40 | NadD conf inactive
COc1ccc(-c2cn[nH]c2-c2ccc(OCc3ccccc3)cc2O)cc1	none
O=C(O)c1ccc(/C=N/NC(=O)c2cc3c(ccc4ccccc43)o2)cc1	none
Cc1cccn2c(=O)c3cc(S(=O)(=O)c4ccc(Br)cc4)c(=N)n(C4CCCCC4)c3nc12	NadD inh 27 | NadD conf inactive
O=S(=O)(Nc1nc2ccccc2nc1Cl)c1ccc2c(c1)OCCO2	none
COc1ccc(CCNS(=O)(=O)c2cc(/C=C/C(=O)O)ccc2C)cc1OC	none
Cc1ccc(CNC(=O)c2ccc(N3CCC4(CC3)CC(c3cccc(Br)c3)=NO4)c(NC(=O)c3ccccc3)c2)cc1	none

Screening data: PubChem, several laboratories
